# Activity calls are given as the source filed them. The rule behind the calls is not given here.
# Biological target: Protein phosphatase methylesterase 1 (Mus musculus) (UniProt Q8BVQ5)
# Assay: endogenous mouse PME-1 inhibition by ABPP, late-stage follow-up, orthogonal assay for PME-1 inhibitor project, cell lysate, mouse brain cytosol, FP-rhodamine, in-gel fluorescence (AID 2369)
# Conditions: band fluorescence, at 20 µM, stronger effect = higher value
# How it was run: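 System: native PME-1, mouse brain cytosol / Quantity: cytosol, 2 mg/mL / Reagent: FP-rhodamine probe, 75 nM / Compound: 20 µM single dose / Times: compound pre-incubation 30 min at 25 °C, probe labeling 45 min / Measured by: in-gel fluorescence scanning of probe-labeled bands / Evaluation: percent PME-1 inhibition from integrated band optical density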
# Sequence of Protein phosphatase methylesterase 1 (Mus musculus) (Q8BVQ5 whole entry, looked up): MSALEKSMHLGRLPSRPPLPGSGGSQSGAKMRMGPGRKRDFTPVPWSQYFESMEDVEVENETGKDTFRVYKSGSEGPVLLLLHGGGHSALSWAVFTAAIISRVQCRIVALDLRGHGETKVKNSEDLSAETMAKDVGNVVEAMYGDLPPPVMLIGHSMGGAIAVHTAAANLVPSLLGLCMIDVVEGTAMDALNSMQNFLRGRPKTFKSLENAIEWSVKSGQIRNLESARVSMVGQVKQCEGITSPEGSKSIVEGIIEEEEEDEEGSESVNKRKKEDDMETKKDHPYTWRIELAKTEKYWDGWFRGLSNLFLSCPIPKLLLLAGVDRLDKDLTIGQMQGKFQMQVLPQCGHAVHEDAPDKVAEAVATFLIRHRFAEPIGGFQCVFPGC
row,inhibition,SMILES
1,90%,N#C/C(=C\c1cccn1S(=O)(=O)c1cccc([N+](=O)[O-])c1)S(=O)(=O)c1ccc(F)cc1
2,0% (inactive),Cc1ccc(-n2cccc2/C=C(\C#N)S(C)(=O)=O)c([N+](=O)[O-])c1
3,0% (inactive),CS(=O)(=O)/C(C#N)=C/c1cccn1-c1ccc(C(F)(F)F)cc1
4,0% (inactive),Cc1cc(C)n(-c2ccc(-n3cccc3/C=C(\C#N)S(C)(=O)=O)cc2)n1
5,85%,N#C/C(=C\c1cccn1S(=O)(=O)c1cccc(C#N)c1)S(=O)(=O)c1ccc(Cl)cc1
6,0% (inactive),Cc1ccc(-c2nc3sccn3c2/C=C(\C#N)S(C)(=O)=O)cc1
7,75%,N#C/C(=C\c1cccn1S(=O)(=O)c1cccc(OC(F)(F)F)c1)S(=O)(=O)c1ccc(F)cc1
8,0% (inactive),COC(=O)c1[nH]c2ccccc2c1/C=C(\C#N)S(C)(=O)=O
9,0% (inactive),Cc1cc(C)c(/C=C(\C#N)S(=O)(=O)c2ccccc2)[nH]1
10,0% (inactive),CCSc1ncc(/C=C(/C#N)S(C)(=O)=O)n1C
11,60% (inactive),COc1cccc(S(=O)(=O)n2cccc2/C=C(\C#N)S(=O)(=O)c2ccc(F)cc2)c1
12,0% (inactive),Cc1cc(C)n(-c2ccc(-n3cccc3/C=C(/C#N)S(=O)(=O)c3ccccc3)cc2)n1
13,0% (inactive),N#C/C(=C\c1cccn1-c1cc(Cl)cc(Cl)c1)S(=O)(=O)c1ccccc1
14,70%,N#C/C(=C\c1cccn1S(=O)(=O)c1cccc(C#N)c1)S(=O)(=O)c1ccc(Br)cc1
15,0% (inactive),CS(=O)(=O)/C(C#N)=C/c1cccn1-c1ccc(OC(F)(F)F)cc1
16,0% (inactive),N#C/C(=C\c1cccn1-c1ccc(Cl)cc1)S(=O)(=O)c1ccccc1
17,0% (inactive),CS(=O)(=O)/C(C#N)=C\c1cnc(S(=O)(=O)c2ccccc2)s1
18,60% (inactive),N#C/C(=C\c1cccn1S(=O)(=O)c1cccc(C(=O)O)c1)S(=O)(=O)c1ccc(F)cc1
19,0% (inactive),COc1ccc2[nH]c(/C=C(\C#N)S(C)(=O)=O)cc2c1
20,0% (inactive),CS(=O)(=O)/C(C#N)=C/c1cn(Cc2cnc(Cl)s2)c2ccccc12
21,0% (inactive),N#C/C(=C\c1cccn1-c1ccc(OC(F)(F)F)cc1)S(=O)(=O)c1ccccc1
22,0% (inactive),CS(=O)(=O)/C(C#N)=C\c1ccc(-n2cc(/C=C(/C#N)S(C)(=O)=O)c3ccccc32)cc1
23,80%,N#C/C(=C\c1cccn1S(=O)(=O)c1cccc(Cl)c1)S(=O)(=O)c1ccc(F)cc1

# Source: PubChem BioAssay AID2369 (The Scripps Research Institute Molecular Screening Center, 2010)
